High-throughput results (PubChem BioAssay)
PAFAH1B3 inh – PAFAH1B3 enzyme inhibitors, primary screen, biochemical, fluorescence polarization, human. recombinant PAFAH1B3, FP-rhodamine probe. inhibition, % at 3.39 µM. 340,000 tested, 0.28% active. Platelet-activating factor acetylhydrolase IB subunit alpha1 (Homo sapiens), Q15102;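 active = inhibition above the screen-wide average of all tested compounds plus 3 SD, cut at about 25% in these data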;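 note: 0% = enzyme with DMSO only and 100% = wells lacking PAFAH1B3 protein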
TDP2 inh – human TDP2 enzyme inhibitors, primary screen, biochemical, epi absorbance, recombinant enzyme | Tyrosyl-DNA phosphodiesterase 2 (Homo sapiens), O95551 | T5PNP hydrolysis, p-nitrophenol absorbance 415 nm | inhibition, % at 12.8 µM | 370,000 tested, 0.34% active;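 active = inhibition above the mean of all tested compounds plus 3 SD, set per campaign, cut at about 25% in these data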;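 note: 0% = DMSO with enzyme and 100% = buffer with substrate but no TDP2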
Target sequence (O95551 whole entry, looked up): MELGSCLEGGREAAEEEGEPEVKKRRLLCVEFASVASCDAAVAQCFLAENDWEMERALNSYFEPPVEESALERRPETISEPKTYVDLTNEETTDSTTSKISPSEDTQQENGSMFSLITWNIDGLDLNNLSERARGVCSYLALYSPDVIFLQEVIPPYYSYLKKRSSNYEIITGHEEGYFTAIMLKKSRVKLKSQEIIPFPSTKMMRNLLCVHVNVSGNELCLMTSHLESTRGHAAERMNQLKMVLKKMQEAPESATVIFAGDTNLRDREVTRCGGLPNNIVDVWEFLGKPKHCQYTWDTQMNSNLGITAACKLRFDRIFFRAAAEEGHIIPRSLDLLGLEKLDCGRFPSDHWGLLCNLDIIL
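Test system: Human TDP2 enzyme | Reagent: 5 mM T5PNP | Compound dosing: 12.8 µM single point, 1% DMSO | Incubation: Enzyme reaction with compound for 2 h at 37 °C | Technique: p-Nitrophenol epi absorbance | Read-out: % inhibition relative to enzyme-containing and enzyme-free wells | Benchmarks: High control without enzyme, low control DMSO plus TDP2 | Replicates: Singlicate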
PAFAH2 FP inh – PAFAH2 enzyme inhibitors, primary screen, biochemical, fluorescence polarization, human. Platelet-activating factor acetylhydrolase 2, cytoplasmic (Homo sapiens), Q99487. inhibition, % at 3.39 µM. recombinant PAFAH2, FP-rhodamine activity probe. 340,000 tested, 0.99% active. AID 492956, 2010;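 active = inhibition above the mean over all tested compounds plus 3 SD, cut at about 30% in these data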;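 note: inhibitors block probe labeling of enzyme so polarization drops; 0% = enzyme with DMSO and 100% = wells lacking PAFAH2 protein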
Apaf1 inhib – inhibitors of human Apaf-1 apoptosome, primary screen, biochemical, DEVD-Rh110 fluorescence, uHTS; reconstituted apoptosome caspase-3 activity; inhibition, % at 20 µM; 330,000 tested, 0.71% active; AID 489030, 2010; active = inhibition of at least 40% at 20 µM;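 note: plate controls were DMSO wells for no effect and DEVD-CHO caspase inhibitor wells for full effect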
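Material: biochemical Apaf-1 apoptosome reconstitution. Medium: Hepes buffer, pH 7.5. Also added: cytochrome c activation, bis-DEVD rhodamine 110 substrate. Timing: 30 min compound preincubation, 50 min activation, room temperature. Measured by: rhodamine 110 fluorescence at Ex 480/Em 540 nm.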
PAFAH1B2 FP inh – PAFAH1B2 enzyme inhibitors, primary screen, biochemical, fluorescence polarization, human; recombinant PAFAH1B2, FP-rhodamine activity probe; inhibition, % at 3.39 µM; 340,000 tested, 1.2% active;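 active = inhibition above the mean of all tested compounds plus 3 SD, cut at about 24% in these data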;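 note: 0% = enzyme with DMSO and 100% = wells lacking PAFAH1B2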
Target sequence (P68402 whole entry, looked up): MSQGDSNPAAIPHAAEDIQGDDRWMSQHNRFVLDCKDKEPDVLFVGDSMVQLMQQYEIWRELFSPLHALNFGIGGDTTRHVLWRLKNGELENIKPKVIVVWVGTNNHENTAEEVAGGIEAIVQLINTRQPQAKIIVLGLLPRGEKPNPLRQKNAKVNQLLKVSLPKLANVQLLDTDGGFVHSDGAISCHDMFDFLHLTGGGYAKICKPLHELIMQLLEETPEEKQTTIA
* hit, by the source's call; · = no result shown. Only some compounds are listed: those with a hit (about 2.3% of all), similar ones and a draw of the others.

SMILES | PAFAH1B3 inh | TDP2 inh | PAFAH2 FP inh | Apaf1 inhib | PAFAH1B2 FP inh
CC(=O)Nc1cccc(C(=O)OCC(=O)c2ccccc2Cl)c1 | 2 | -15 | 25 | 6 | 1
CC(C)c1ccc(NC(=O)C[n+]2ccn(C3=C([O-])c4ccccc4C3=O)c2)cc1 | -3 | 13 | 8 | 24 | -2
COc1cc2c(cc1OC)-c1cc(OCCN3CCOCC3)nc(=O)n1CC2 | 9 | 12 | 54* | -4 | 1
O=C(O)c1ccccc1-c1ccccc1C(=O)NCc1cccc(C(F)(F)F)c1 | -3 | 6 | -4 | 7 | 29*
Cc1cc(=O)oc2c3c(cc(OCC(=O)N[C@@H](C)C(=O)O)c12)OC(C)(C)CC3 | 5 | -11 | 6 | 5 | -4
CCOC(=O)c1c2c3c(cccc3n(C)c1=O)C(=O)c1ccccc1-2 | 26* | -12 | 27 | 25 | 19
O=C1C=C(O)c2c(O)cc(O)c(O)c2C1=O | 40* | -5 | 45* | -3 | 19
N#Cc1cccc(OC[C@@H](O)CN2CCC(C(O)(c3ccccc3)c3ccccc3)CC2)c1 | · | -10 | · | · | ·
CNS(=O)(=O)c1cccc(C(=O)OCC(=O)C23CC4CC(CC(C4)C2)C3)c1 | 1 | -5 | 46* | 16 | 30*
CC(=O)Oc1ccc2c(=O)c(Oc3ccccc3)coc2c1OC(C)=O | -1 | -2 | 46* | 0 | -1
Cc1nc2c(nc1C)C(=O)c1ccccc1C2=O | 8 | 6 | 4 | · | 4
C=CCN1C(=O)[C@@H](CC(=O)NCc2cccs2)[C@]2(C(=O)OC)CCCCC=C12 | · | -2 | · | · | ·
COC(=O)[C@@H](Cc1ccccc1)N[C@H](/C=C/c1ccccc1)[C@@H](O)Cc1ccccc1 | · | -9 | · | · | ·
COc1cc(/C=C/C(=O)OCC(=O)NC(=O)NC2CCCC2)ccc1OCC#N | 3 | 3 | 13 | 7 | 4
Cc1ccccc1OCCNC(=O)CSc1ccc(C(F)(F)F)cc1[N+](=O)[O-] | 7 | 0 | 3 | 16 | 24*
COc1ccc(/C=C2/CN(Cc3ccc(OC)cc3OC)C3=NC(c4ccc5ccccc5c4)CC(=O)N32)cc1 (stereo not drawn) | · | 2 | · | · | ·
Cc1cc(N2CCCC2=O)cc(C)c1S(=O)(=O)NCCOc1ccc(C(C)(C)C)cc1 | 2 | -12 | 2 | 20 | 40*
O=S(=O)(NCc1ccccc1)NCc1ccc(Cl)cc1Cl | 4 | -8 | 9 | 12 | 28*
Cc1ccc(S(=O)(=O)NC(C)CCc2ccccc2)cc1 (stereo not drawn) | 10 | -18 | -1 | 0 | 36*
CCC(=O)Nc1cccc(C(=O)OCC(=O)c2ccccc2Cl)c1 | 5 | 0 | 41* | -24 | -1
O=S1(=O)c2ccc(Br)cc2OC[C@@H](Cc2ccccc2)N1Cc1cn(CCC2OCCCO2)nn1 | · | 8 | · | · | ·
COC(=O)C1CN(Cc2ccc(OC)cc2)CCS(=O)(=O)N1Cc1ccc(C(F)(F)F)cc1 (stereo not drawn) | · | -9 | · | · | ·
Cc1ccc(SCc2[nH]nc3c2C(c2ccco2)C(C#N)=C(N)O3)cc1 (stereo not drawn) | 14 | 5 | 7 | -1 | 34*
CC(Oc1ccc(Br)cc1)C(=O)Nc1nnc(C2CC2)s1 (stereo not drawn) | 3 | 20 | 2 | 7 | 26*
COc1ccc(S(=O)(=O)n2nc(OC(C)=O)cc2N(C(C)=O)C(C)=O)cc1 | 0 | 29* | 1 | -4 | 2
SMILES | PAFAH1B3 inh | TDP2 inh | PAFAH2 FP inh | Apaf1 inhib | PAFAH1B2 FP inh
CCCCCC[C@@H](CC)CN(C(=O)Oc1ccccc1)c1ccccc1 | · | 1 | · | · | ·
COc1cccc(C(=O)Nc2cc(C)on2)c1OC | 4 | -13 | 6 | -13 | 0
COC(=O)c1cccc(S(=O)(=O)N2CCC(C)CC2)c1 | -5 | -2 | -3 | 0 | 26*
NC(=S)NNc1cccc2cccnc12 | 22 | 15 | 13 | 76* | 5
O=C1NC2=C(CCc3ccccc32)C(c2ccc(Br)cc2)N1 (stereo not drawn) | 7 | 9 | 2 | 69* | 8
O=[N+]([O-])c1ccc(CN2CCOCCOCCN(Cc3ccc([N+](=O)[O-])cc3Cl)CCOCC2)c(Cl)c1 | · | 4 | · | · | ·
COc1ccc(C(F)(F)F)cc1NC(=O)C(OC(=O)CNC(=O)c1ccccc1)c1ccccc1 (stereo not drawn) | · | 4 | · | · | ·
O=c1[nH]c(=S)[nH]c2c1C(c1ccc(Br)cc1)c1c([nH]c(=S)[nH]c1=O)O2 | 21 | 53* | 55* | · | -4
Nc1cccc2[nH]c(C(F)(F)F)nc12 | -5 | 32* | -15 | -7 | -6
O=C1OC[C@H]2CCCN2C(=O)[C@@H](CC(=O)N(CCO)Cc2ccccc2)C/C=C\C[C@@H]1Cc1ccc(F)cc1 | 3 | -13 | -7 | 13 | 31*
OC(c1ccc(F)cc1)(C1CCCCC1)C(CN1CCOCC1)c1ccccc1 (stereo not drawn) | 11 | -3 | 1 | 14 | 35*
O=S(=O)(c1ccccc1)N1CCC2(CC1)CO2 | 1 | 3 | 15 | -6 | 5
CC1=NN(c2ccccc2)C(=O)C1C(=O)c1ccccc1 (stereo not drawn) | 2 | 9 | -2 | 27 | -5
COc1cc(/C=C(\C#N)C(=O)c2ccc(O)c(O)c2)cc(I)c1O | -11 | 12 | 67* | 2 | 86*
CC(C)CNc1cccc2c1S(=O)(=O)N(Cc1cn(Cc3cccc(F)c3)nn1)Cc1ccccc1O2 | · | -3 | · | · | ·
Cc1ccc(F)c(NC(=S)Nc2cccc3ccccc23)c1 | 9 | -4 | 7 | 78* | 1
O=c1c2ccccc2ncn1CCCSc1ccc(Cl)cc1 | 7 | -10 | 6 | 1 | 51*
Cc1ccc(-c2nc3ccsc3c(=O)o2)cc1 | 11 | 10 | 66* | 26 | -1
CCN(C(=O)CSc1nnc(-c2cccnc2)n1Cc1ccco1)c1ccccc1C | · | -3 | · | · | ·
Cc1ccc(S(=O)(=O)N[C@@H](Cc2ccccc2)C(=O)CCl)cc1 | 7 | 10 | 11 | 0 | 24*
Cc1ccc(-c2csc(NS(=O)(=O)c3cccc(F)c3)n2)o1 | 9 | -3 | 37* | 2 | 5
Cc1ccc(OC(C)C(=O)Nc2ccc(S(=O)(=O)Nc3cc(C)on3)cc2)cc1 (stereo not drawn) | 1 | -12 | 7 | -1 | 3
CC(C)(C)c1ccc(-c2nnc(SCc3ccccc3)n2Cc2ccco2)cc1 | · | -10 | · | · | ·
CCCCOc1ccc(C(=O)NC2CCCCN(Cc3cccc(C(F)(F)F)c3)C2=O)cc1 (stereo not drawn) | · | -11 | · | · | ·
Cc1nn(-c2ccccc2)c2c1C(c1ccc(F)cc1F)C(C#N)=C(N)O2 (stereo not drawn) | 0 | 62* | -3 | 5 | 7
